Experimental findings from BindingDB's records for doi:10.1021/acs.jmedchem.5b00686 (University of Hawaii At Hilo, 2015) are described below.

One may read the IC50 as the point on the concentration scale where inhibition reaches its midpoint. Low values mean inhibition by little substance, high ones a need for much substance.

Each structure is given as a SMILES string.

This experiment addresses Signal transducer and activator of transcription 3 (Homo sapiens, UniProt P40763). The experiment is described as follows: Inhibition of Stat3 dimer DNA binding activity in human U373MG cells nuclear extract after 1.5 hrs by EMSA using radiolabeled probe hSIE. The gist of the method:
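Sub-confluent U251MG or U373MG cells treated with compound (5 μM for 0–24 h, or 0–5 μM for 1.5 h). Stat3:DNA bands scanned, quantified and plotted against concentration to derive IC50. Controls were 0.025% DMSO.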
On the technique in general: A gel shift assay detects complexes by their altered migration in electrophoresis.

Sequence of Signal transducer and activator of transcription 3 (P40763 whole entry): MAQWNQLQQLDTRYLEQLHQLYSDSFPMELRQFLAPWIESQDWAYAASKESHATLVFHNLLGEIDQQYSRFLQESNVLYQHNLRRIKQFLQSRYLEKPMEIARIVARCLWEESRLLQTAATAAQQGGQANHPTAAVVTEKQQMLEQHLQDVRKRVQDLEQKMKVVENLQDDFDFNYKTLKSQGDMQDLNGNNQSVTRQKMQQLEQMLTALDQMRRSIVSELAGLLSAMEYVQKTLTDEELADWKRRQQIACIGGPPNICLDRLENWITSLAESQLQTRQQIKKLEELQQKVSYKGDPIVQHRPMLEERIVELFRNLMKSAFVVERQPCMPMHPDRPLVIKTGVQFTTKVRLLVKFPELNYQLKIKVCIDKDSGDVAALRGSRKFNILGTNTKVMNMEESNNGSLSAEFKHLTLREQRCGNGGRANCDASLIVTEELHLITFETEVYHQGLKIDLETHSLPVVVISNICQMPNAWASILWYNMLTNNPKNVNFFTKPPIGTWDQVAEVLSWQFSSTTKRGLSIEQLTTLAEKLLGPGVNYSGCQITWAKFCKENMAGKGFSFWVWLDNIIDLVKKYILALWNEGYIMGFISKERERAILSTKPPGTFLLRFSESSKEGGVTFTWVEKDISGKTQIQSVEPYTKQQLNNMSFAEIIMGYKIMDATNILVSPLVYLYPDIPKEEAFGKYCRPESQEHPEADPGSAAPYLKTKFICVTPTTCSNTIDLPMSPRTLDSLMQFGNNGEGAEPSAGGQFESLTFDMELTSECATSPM

`C/C=C(\C)C(=O)OCC1=C2/C(=C\[C@@]3(C)CC[C@](O)(O3)[C@H](C)C[C@@H]2O)OC1=O` had an IC50 of 2.4 µM.
For `C/C=C(\C)C(=O)O[C@H]1C[C@@H](C)[C@]2(OC)CC[C@](C)(/C=C3/OC(=O)C(COC(C)=O)=C31)O2` [Vernolide-B] the value was 4.1 µM.
